Data reported in ChEMBL document CHEMBL3588837, “Development and validation of a novel assay to identify radiosensitizers that target nucleophosmin 1” (Bioorg Med Chem, 2015).
The source made the active and inactive calls. The calls are words filed in the database; no cut-off is given here.

Legend:
[1] = biological target: Nucleophosmin (Homo sapiens) (UniProt P06748); test: (§1) Inhibition of phosphorylated NPM1 recruitment to chromatic in 6 Gy irradiated human A549 cells assessed as increase in solubility of protein pretreated 30 mins and measured after 90 mins of irradiation at 5 uM by Western blot analysis relative to DMSO control in presence of high NP-40 lysis buffer; format: cell-based
[2] = system: Nucleophosmin (Homo sapiens), P06748 [T199N]; test: (§2) Inhibition of phosphorylated NPM1 recruitment to chromatic in 6 Gy irradiated human A549 cells assessed as band intensity ratio of protein solubility measured as extraction of pT199NPM1 pretreated 30 mins and measured after 90 mins of irradiation at 25 uM by Western blot analysis in presence of high NP-40 lysis buffer relative to DMSO control; format: cell-based
In short: (§3)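 A549 cells at 70–80% confluency were exposed to compound for 30 min, given 6 Gy from a Cs137 source at 2 Gy/min, and held 90 min at 37°C. Equal protein was run on 10% SDS-PAGE and immunoblotted for pT199 NPM1 and total NPM1. Band intensity ratio = (compound+6 Gy)/(DMSO+6 Gy).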

[3] = system: Nucleophosmin (Homo sapiens), P06748 [T199N]; test: Inhibition of phosphorylated NPM1 recruitment to chromatic in 6 Gy irradiated human A549 cells assessed as extraction of pT199NPM1 pretreated 30 mins and measured after 90 mins of irradiation at 2.5 uM by Western blot analysis relative to DMSO control in presence of high NP-40 lysis buffer; format: cell-based; in short: as §3
[4] = system: Nucleophosmin (Homo sapiens), P06748 [T199N]; test: as §2, with “2.5” for “25”; format: cell-based
[5] = system: NCI-H460; test: Radiodensitization of 6 Gy irradiated human H460 cells assessed as colony formation pretreated 30 mins followed by irradiated for 90 mins and washed off measured after 10 to 14 days incubation at 5 uM by trypan blue assay; format: functional, cell-based
In short: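 H460 cells, grown in RPMI-1640, were plated in T25 flasks and exposed to 5 μM drug at 37°C for 30 min. They were then irradiated at various radiation doses and incubated 90 min. Drug was washed off with PBS and fresh medium added. Flasks were kept 10–14 days, and colonies were stained with trypan blue and counted.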

[6] = system: Nucleophosmin (Homo sapiens), P06748 [T199N]; test: Inhibition of phosphorylated NPM1 recruitment to chromatic in 6 Gy irradiated human A549 cells assessed as increase in protein solubility as extraction of pT199NPM1 pretreated 30 mins and measured after 90 mins of irradiation by Western blot analysis relative to YTR107 in presence of high NP-40 lysis buffer; format: cell-based
[7] = biological target: T1, Nucleophosmin (Homo sapiens, UniProt P06748, T199N); test: Inhibition of phosphorylated NPM1 recruitment to chromatic in 6 Gy irradiated human A549 cells assessed as extraction of pT199NPM1 pretreated 30 mins and measured after 90 mins of irradiation by Western blot analysis in presence of high NP-40 lysis buffer; format: cell-based
[8] = system: Nucleophosmin (Homo sapiens), P06748 [T199N]; test: Inhibition of phosphorylated NPM1 recruitment to chromatic in 6 Gy irradiated human IMR90 cells assessed as extraction of pT199NPM1 pretreated 30 mins and measured after 90 mins of irradiation at 25 uM by Western blot analysis relative to DMSO control in presence of high NP-40 lysis buffer; format: cell-based; details: IMR-90
In short: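 IMR-90 normal lung fibroblasts, grown in DMEM, received 25 μM drug for 30 min, were irradiated, and were incubated 90 min. Total lysate was prepared with NP-40 lysis buffer and analysed by Western blot for pT199 NPM1.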

[9] = biological target: T1, Nucleophosmin; test: Inhibition of phosphorylated NPM1 recruitment to chromatic in 6 Gy irradiated human A549 cells assessed as increase in protein solubility as extraction of pT199NPM1 pretreated 30 mins and measured after 90 mins of irradiation by Western blot analysis; format: cell-based
In short: (§4)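 Drug or DMSO at various concentrations was present on A549 cells for 30 min before, during, and 90 min after 0 or 6 Gy. Nuclear proteins were extracted in 420 mM NaCl high salt buffer and blotted for pT199 NPM1. Buffer-soluble pNPM1 in irradiated cells was quantified relative to non-irradiated cells (±SD, N=3). EC50 was taken from the band intensity plot.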

[10] = system: Nucleophosmin (Homo sapiens), P06748 [T199N]; test: Inhibition of phosphorylated NPM1 recruitment to chromatic in 6 Gy irradiated human A549 cells assessed as increase in protein solubility as extraction of pT199NPM1 pretreated 30 mins and measured after 90 mins of irradiation at 10 uM by Western blot analysis; format: cell-based; in short: as §4
[11] = system: Nucleophosmin (Homo sapiens), P06748 [T199N]; test: Inhibition of phosphorylated NPM1 recruitment to chromatic in 6 Gy irradiated human A549 cells assessed as extraction of pT199NPM1 pretreated 30 mins and measured after 90 mins of irradiation at 25 uM by Western blot analysis in presence of high salt lysis buffer; format: cell-based
In short: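 A549 cells were dosed with 25 μM drug for 30 min, irradiated, and incubated 90 min. Nuclei were isolated on ice, then extracted in high salt buffer (10 mM HEPES pH 7.2, 420 mM NaCl, 1.5 mM MgCl2, 0.5 mM DTT, 25% glycerol). Extracts were immunoblotted for pT199 NPM1 and total NPM1.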

[12] = system: Nucleophosmin (Homo sapiens), P06748 [T199N]; test: Inhibition of phosphorylated NPM1 recruitment to chromatic in 6 Gy irradiated human A549 cells assessed as extraction of pT199NPM1 pretreated 30 mins and measured after 90 mins of irradiation at 25 uM by Western blot analysis in presence of high RIPA lysis buffer; format: cell-based
[13] = system: Nucleophosmin (Homo sapiens), P06748 [T199N]; test: Inhibition of phosphorylated NPM1 recruitment to chromatic in 6 Gy irradiated human A549 cells assessed as extraction of pT199NPM1 pretreated 30 mins and measured after 90 mins of irradiation at 25 uM by Western blot analysis in presence of high NP-40 lysis buffer; format: cell-based
[14] = biological target: Nucleophosmin (Homo sapiens) (UniProt P06748); test: as §1, with “irradiation at 2.5 to 5 uM” for “irradiation at 5 uM”; format: cell-based

Chain of Nucleophosmin (Homo sapiens), P06748 [T199N] (P06748 whole entry T199N): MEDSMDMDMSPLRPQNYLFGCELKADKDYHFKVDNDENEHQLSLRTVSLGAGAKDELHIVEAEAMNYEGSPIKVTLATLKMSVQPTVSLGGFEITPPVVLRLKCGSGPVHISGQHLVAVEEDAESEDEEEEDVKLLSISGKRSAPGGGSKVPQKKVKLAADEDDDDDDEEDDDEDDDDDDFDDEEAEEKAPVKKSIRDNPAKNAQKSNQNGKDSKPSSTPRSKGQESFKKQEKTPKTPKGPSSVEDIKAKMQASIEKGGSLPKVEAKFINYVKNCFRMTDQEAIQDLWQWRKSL
T1 sequence (P06748 whole entry T199N): as above
Chain of Nucleophosmin (Homo sapiens) (P06748 whole entry): as the sequence (P06748 whole entry T199N) above, with N199T counted along it

SMILES	Ratio [2]	further results
Cc1c(C=C2C(=O)NC(=O)NC2=O)c2ccccc2n1Cc1ccc(C#N)cc1	1.58	Activity [1]: Active; Activity [3]: inactive
Cc1c(C=C2C(=O)NC(=S)NC2=O)c2ccccc2n1Cc1ccc(Br)cc1		Ratio [4]: 1.78; Activity [5]: Active; fold change (FC) [6]: 4; EC50 [7]: 2.5 µM
COc1ccc(Cn2c(C)c(C=C3C(=O)NC(=S)NC3=O)c3ccccc32)c(OC)c1	1.22	
Cc1c(C=C2C(=O)NC(=O)NC2=O)c2ccccc2n1Cc1ccccc1	1.53	
N#Cc1ccc(Cn2cc(C=C3C(=O)NC(=O)NC3=O)c3ccccc32)cc1	1.51	Activity [8]: inactive; EC50 [9]: 9.7 µM; Activity [10]: Active; Activity [11]: Active; Activity [12]: Active; Activity [13]: Active
Cc1c(C=C2C(=O)NC(=O)NC2=O)c2ccccc2n1Cc1ccccc1C(F)(F)F	1.16	
COc1cc(Cn2c(C)c(C=C3C(=O)NC(=S)NC3=O)c3ccccc32)cc(OC)c1	1.97	
COC(=O)c1ccc(Cn2c(C)c(C=C3C(=O)NC(=O)NC3=O)c3ccccc32)cc1	1.48	
Cc1c(C=C2C(=O)NC(=S)NC2=O)c2ccccc2n1Cc1ccccc1C(F)(F)F	1.54	
Cc1c(C=C2C(=O)NC(=O)NC2=O)c2ccccc2n1Cc1ccc(Br)cc1	1.23	
Cc1c(C=C2C(=O)NC(=O)NC2=O)c2ccccc2n1Cc1ccccc1Br	1.05	
COc1cc(Cn2c(C)c(C=C3C(=O)NC(=S)NC3=O)c3ccccc32)cc(OC)c1OC	1.97	
Cc1c(C=C2C(=O)NC(=S)NC2=O)c2ccccc2n1Cc1ccc(C#N)cc1	1.86	
Cc1c(C=C2C(=O)NC(=S)NC2=O)c2ccccc2n1Cc1ccccc1	1.96	
Cc1c(C=C2C(=O)NC(=S)NC2=O)c2ccccc2n1Cc1ccccc1Br	1.68	
COc1cc(Cn2c(C)c(C=C3C(=O)NC(=O)NC3=O)c3ccccc32)cc(OC)c1OC	1.16	
COc1cc(Cn2c(C)c(C=C3C(=O)NC(=O)NC3=O)c3ccccc32)cc(OC)c1	1.63	Activity [14]: inactive
COC(=O)c1ccc(Cn2c(C)c(C=C3C(=O)NC(=S)NC3=O)c3ccccc32)cc1	1.74	
